{"source": "ChEMBL document CHEMBL4118021", "about": "“Studies of TAK1-centered polypharmacology with novel covalent TAK1 inhibitors” (Bioorg Med Chem, 2017)", "key": {"[1]": {"target": "Vascular endothelial growth factor receptor 2 (Homo sapiens) (UniProt P35968)", "test": "Inhibition of human VEGFR2 (787 to 1253 residues) expressed in mammalian expression system assessed as enzyme activity at 10 uM by KINOMEScan assay relative to control", "set-up": "scale not given: the % may be the effect or the level left", "summary_of_the_method": "(§1)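 In vitro ATP-site competition binding assay across a panel of 456 kinases, with compound tested at 1 and 10 μM.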"}, "[2]": {"target": "T1, Dual specificity mitogen-activated protein kinase kinase 5 (Homo sapiens) (UniProt Q13163)", "T1 sequence (whole entry)": "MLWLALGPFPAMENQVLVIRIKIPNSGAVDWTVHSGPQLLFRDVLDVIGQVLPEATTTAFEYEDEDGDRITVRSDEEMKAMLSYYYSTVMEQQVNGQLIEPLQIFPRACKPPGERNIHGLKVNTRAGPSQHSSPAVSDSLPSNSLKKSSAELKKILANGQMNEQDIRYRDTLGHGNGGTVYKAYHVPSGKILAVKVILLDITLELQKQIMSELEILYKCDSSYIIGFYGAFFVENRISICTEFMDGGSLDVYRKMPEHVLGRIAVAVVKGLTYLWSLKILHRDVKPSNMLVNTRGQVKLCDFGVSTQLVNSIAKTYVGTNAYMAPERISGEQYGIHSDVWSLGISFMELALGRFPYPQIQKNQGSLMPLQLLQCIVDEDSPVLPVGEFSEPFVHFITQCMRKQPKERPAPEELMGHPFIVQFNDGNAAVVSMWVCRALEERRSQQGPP", "test": "Inhibition of human MEK5 (98 to 448 residues) expressed in mammalian expression system assessed as enzyme activity at 10 uM by KINOMEScan assay relative to control", "set-up": "scale not given: the % may be the effect or the level left", "summary_of_the_method": "as §1"}, "[3]": {"target": "T1, Dual specificity mitogen-activated protein kinase kinase 5 (Homo sapiens)", "test": "Inhibition of human MEK5 (98 to 448 residues) expressed in mammalian expression system assessed as enzyme activity at 1 uM by KINOMEScan assay relative to control", "set-up": "scale not given: the % may be the effect or the level left", "summary_of_the_method": "as §1"}, "[4]": {"target": "T2, 80S Ribosome (Homo sapiens) (UniProt P08865+P42677+P62753+P15880+P23396+P61247+P62701+P22090+P46782+P62081+P62241+P46781+P46783+P62280+P25398+P62277+P62263+P62841+P62244+P62249+P08708+P62269+P39019+P60866+P63220+P62266+P62847+P62851+P62854+P62979+P62857+P62273+P62861+P39023+P36578+P46777+Q02878+P18124+P62424+P62917+P32969+P27635+P62906+P62913+P30050+P26373+P40429+P50914+P61313+P18621+Q07020+Q02543+P84098+P46778+P35268+P62829+P62750+P83731+P61254+P61353+P46776+P46779+P47914+P62888+P62899+P62910+P49207+P42766+P18077+Q9Y3U8+P83881+P61927+P61513+P63173+P62891+P62945+P05388+P05386)", "test": "Binding affinity to RPL23A in human NCI-H23 cells at 1 uM by mass spectrometry based pull down assay", "assay_type": "cell-based"}, "[5]": {"target": "Ribosomal protein S6 kinase alpha-4 (Homo sapiens) (UniProt O75676)", "test": "Binding affinity to RPS6KA4 in human NCI-H358 cells at 1 uM by mass spectrometry based pull down assay", "assay_type": "cell-based"}, "[6]": {"target": "Thioredoxin (Homo sapiens) (UniProt P10599)", "sequence (P10599 whole entry)": "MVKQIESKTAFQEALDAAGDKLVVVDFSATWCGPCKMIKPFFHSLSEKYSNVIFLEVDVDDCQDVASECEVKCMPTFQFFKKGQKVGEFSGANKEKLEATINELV", "test": "Binding affinity to TXN in human NCI-H358 cells at 1 uM by mass spectrometry based pull down assay", "assay_type": "cell-based"}, "[7]": {"target": "Proteasome activator complex subunit 2 (Homo sapiens) (UniProt Q9UL46)", "sequence (Q9UL46 whole entry, one chain of several)": "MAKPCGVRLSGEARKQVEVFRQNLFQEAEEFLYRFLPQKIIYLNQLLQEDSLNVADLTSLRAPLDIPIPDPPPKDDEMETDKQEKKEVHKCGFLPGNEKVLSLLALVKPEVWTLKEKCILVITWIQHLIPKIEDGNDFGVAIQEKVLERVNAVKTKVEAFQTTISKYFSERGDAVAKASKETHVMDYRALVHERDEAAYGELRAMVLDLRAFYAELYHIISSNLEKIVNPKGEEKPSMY", "test": "Binding affinity to PSME2 in human NCI-H23 cells at 1 uM by mass spectrometry based pull down assay", "assay_type": "cell-based"}, "[8]": {"target": "ADP-ribose glycohydrolase OARD1 (Homo sapiens) (UniProt Q9Y530)", "test": "Binding affinity to OARD1 in human NCI-H358 cells at 1 uM by mass spectrometry based pull down assay", "assay_type": "cell-based"}, "[9]": {"test_system": "NCI-H23", "test": "Binding affinity to PSMA1 in human NCI-H23 cells at 1 uM by mass spectrometry based pull down assay", "assay_type": "cell-based"}, "[10]": {"target": "Interleukin-1 receptor-associated kinase 1 (Homo sapiens) (UniProt P51617)", "test": "Binding affinity to IRAK1 in human NCI-H23 cells at 1 uM by mass spectrometry based pull down assay", "assay_type": "cell-based"}, "[11]": {"target": "Glyoxylate reductase/hydroxypyruvate reductase (Homo sapiens) (UniProt Q9UBQ7)", "test": "Binding affinity to GRHPR in human NCI-H23 cells at 1 uM by mass spectrometry based pull down assay", "assay_type": "cell-based"}, "[12]": {"target": "Actin-related protein 2 (Homo sapiens) (UniProt P61160)", "test": "Binding affinity to ACTR2 in human NCI-H358 cells at 1 uM by mass spectrometry based pull down assay", "assay_type": "cell-based", "summary_of_the_method": "(§2)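 NCI-H23 or NCI-H358 cells were grown and lysed. Lysates were incubated overnight at 4 °C with 1 μM biotinylated covalent probe or DMSO, then pulled down on streptavidin beads. Proteins were run on polyacrylamide gels and stained with Coomassie. Bands were excised, digested and identified by mass spectrometry.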"}, "[13]": {"target": "Multifunctional protein CAD (Homo sapiens) (UniProt P27708)", "sequence (P27708 whole entry)": "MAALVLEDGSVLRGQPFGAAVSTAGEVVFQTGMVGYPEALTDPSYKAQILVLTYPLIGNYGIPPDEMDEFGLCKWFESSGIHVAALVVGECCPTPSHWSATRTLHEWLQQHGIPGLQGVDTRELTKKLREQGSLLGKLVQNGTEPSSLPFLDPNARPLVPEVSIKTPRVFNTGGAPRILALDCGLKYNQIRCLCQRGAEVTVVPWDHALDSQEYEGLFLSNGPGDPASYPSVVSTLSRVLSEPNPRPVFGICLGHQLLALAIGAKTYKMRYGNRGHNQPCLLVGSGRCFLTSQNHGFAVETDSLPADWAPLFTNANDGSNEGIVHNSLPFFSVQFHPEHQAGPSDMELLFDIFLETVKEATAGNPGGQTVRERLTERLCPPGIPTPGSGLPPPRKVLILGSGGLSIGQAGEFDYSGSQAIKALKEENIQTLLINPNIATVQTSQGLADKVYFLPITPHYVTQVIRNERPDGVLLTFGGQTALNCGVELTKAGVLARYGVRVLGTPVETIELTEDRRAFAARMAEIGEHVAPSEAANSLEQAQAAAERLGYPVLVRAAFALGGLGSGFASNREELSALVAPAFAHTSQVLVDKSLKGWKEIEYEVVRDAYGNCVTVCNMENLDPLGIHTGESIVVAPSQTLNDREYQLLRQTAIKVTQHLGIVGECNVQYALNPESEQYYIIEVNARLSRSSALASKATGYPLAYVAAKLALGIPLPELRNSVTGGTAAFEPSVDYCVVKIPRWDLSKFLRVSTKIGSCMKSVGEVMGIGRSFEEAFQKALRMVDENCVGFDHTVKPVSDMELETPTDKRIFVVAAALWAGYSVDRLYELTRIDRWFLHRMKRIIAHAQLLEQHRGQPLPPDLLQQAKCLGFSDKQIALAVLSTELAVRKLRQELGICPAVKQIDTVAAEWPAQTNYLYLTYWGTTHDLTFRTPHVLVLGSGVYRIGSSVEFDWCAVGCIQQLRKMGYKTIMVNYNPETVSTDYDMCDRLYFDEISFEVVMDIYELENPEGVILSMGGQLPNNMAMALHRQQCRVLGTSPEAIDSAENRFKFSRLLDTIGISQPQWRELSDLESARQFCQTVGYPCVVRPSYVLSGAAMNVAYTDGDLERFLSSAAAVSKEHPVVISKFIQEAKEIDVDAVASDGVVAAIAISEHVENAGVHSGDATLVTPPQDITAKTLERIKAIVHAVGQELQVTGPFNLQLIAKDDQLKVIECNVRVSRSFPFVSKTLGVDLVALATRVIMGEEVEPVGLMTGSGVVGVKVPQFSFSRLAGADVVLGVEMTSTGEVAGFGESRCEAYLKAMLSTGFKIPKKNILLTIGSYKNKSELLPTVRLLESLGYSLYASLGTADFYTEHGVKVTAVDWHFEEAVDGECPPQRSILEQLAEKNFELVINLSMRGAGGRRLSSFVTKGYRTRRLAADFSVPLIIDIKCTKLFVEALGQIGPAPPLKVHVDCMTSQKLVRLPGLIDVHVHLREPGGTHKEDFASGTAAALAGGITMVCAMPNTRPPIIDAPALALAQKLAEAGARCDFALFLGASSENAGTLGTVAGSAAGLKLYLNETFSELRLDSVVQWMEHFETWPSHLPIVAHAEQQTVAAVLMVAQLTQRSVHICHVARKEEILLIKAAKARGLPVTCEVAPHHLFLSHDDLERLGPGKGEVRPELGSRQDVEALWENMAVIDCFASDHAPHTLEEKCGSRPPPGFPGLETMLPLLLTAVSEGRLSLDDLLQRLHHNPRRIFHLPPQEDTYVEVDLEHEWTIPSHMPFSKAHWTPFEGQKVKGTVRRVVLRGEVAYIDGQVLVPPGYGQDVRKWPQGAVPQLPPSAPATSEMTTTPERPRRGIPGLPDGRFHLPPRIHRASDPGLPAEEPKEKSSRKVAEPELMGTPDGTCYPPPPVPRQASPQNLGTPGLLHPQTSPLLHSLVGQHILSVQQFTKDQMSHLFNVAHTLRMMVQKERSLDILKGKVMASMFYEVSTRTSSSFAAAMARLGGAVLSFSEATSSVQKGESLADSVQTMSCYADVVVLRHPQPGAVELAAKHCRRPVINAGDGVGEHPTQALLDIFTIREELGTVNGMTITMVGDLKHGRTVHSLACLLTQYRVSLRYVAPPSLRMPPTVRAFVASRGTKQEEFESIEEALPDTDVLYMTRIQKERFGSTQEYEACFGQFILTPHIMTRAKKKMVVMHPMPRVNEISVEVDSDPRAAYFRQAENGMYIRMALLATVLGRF", "test": "Binding affinity to CAD in human NCI-H358 cells at 1 uM by mass spectrometry based pull down assay", "assay_type": "cell-based"}, "[14]": {"target": "ATP-dependent RNA helicase DHX15 (Homo sapiens) (UniProt O43143)", "sequence (O43143 whole entry)": "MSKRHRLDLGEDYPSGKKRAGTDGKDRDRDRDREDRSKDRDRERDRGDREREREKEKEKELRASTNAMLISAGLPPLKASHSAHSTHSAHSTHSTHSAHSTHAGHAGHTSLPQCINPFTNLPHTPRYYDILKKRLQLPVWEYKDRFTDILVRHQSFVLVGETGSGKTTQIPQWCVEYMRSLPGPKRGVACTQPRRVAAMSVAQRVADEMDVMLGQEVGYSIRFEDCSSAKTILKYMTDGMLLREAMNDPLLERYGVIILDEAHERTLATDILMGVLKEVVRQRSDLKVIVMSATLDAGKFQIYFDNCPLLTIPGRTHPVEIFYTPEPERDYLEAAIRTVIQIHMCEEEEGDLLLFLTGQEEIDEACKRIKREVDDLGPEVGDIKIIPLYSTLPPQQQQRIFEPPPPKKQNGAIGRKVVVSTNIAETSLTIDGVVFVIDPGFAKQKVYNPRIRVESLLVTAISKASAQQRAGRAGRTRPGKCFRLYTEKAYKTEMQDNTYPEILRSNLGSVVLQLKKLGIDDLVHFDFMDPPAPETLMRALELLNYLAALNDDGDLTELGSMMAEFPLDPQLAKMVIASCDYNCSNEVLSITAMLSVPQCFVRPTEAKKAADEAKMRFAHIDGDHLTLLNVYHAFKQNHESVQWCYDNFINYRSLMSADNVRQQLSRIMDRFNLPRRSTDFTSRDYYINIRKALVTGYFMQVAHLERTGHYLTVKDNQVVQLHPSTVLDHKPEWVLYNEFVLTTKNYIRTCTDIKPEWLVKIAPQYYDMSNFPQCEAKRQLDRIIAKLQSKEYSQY", "test": "Binding affinity to DHX15 in human NCI-H358 cells at 1 uM by mass spectrometry based pull down assay", "assay_type": "cell-based"}, "[15]": {"target": "Caprin-1 (Homo sapiens) (UniProt Q14444)", "sequence (Q14444 whole entry)": "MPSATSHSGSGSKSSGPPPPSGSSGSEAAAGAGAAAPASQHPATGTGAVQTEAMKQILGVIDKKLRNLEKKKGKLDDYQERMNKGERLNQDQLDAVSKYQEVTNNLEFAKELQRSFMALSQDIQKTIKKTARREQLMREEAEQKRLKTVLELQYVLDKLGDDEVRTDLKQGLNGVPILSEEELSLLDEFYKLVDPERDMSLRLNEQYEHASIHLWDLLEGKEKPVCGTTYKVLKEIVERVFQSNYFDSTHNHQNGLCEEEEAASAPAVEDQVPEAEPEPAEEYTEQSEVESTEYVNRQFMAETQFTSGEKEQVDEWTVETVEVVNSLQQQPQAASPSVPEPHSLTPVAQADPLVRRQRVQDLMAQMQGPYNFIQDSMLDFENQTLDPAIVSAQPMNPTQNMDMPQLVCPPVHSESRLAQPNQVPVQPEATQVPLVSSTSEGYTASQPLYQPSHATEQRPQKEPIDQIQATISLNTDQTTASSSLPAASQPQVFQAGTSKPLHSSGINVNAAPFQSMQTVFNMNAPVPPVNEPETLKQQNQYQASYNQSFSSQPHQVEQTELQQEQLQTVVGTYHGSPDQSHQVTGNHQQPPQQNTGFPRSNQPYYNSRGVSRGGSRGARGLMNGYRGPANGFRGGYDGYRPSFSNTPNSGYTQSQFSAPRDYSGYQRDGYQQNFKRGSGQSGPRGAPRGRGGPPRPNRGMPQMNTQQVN", "test": "Binding affinity to CAPRIN1 in human NCI-H358 cells at 1 uM by mass spectrometry based pull down assay", "assay_type": "cell-based"}, "[16]": {"target": "Translation initiation factor eIF2B subunit gamma (Homo sapiens) (UniProt Q9NR50)", "sequence (Q9NR50 whole entry)": "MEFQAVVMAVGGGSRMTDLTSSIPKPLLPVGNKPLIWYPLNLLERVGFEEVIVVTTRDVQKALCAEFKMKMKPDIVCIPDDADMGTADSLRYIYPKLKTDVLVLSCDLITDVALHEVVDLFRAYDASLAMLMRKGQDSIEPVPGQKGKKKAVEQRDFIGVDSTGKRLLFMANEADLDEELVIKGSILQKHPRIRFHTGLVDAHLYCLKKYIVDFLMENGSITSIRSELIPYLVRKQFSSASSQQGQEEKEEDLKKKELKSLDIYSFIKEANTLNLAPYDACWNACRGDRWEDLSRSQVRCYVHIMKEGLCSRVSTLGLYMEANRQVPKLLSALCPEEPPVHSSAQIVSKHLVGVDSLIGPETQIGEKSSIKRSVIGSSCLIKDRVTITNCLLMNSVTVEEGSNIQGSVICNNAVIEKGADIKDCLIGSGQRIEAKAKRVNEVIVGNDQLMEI", "test": "Binding affinity to EIF2B3 in human NCI-H358 cells at 1 uM by mass spectrometry based pull down assay", "assay_type": "cell-based"}, "[17]": {"target": "T2, 80S Ribosome (Homo sapiens)", "test": "Binding affinity to RPS10 in human NCI-H23 cells at 1 uM by mass spectrometry based pull down assay", "assay_type": "cell-based"}, "[18]": {"target": "Glycogen synthase kinase-3 beta (Homo sapiens) (UniProt P49841)", "test": "Binding affinity to GSK3B in human NCI-H358 cells at 1 uM by mass spectrometry based pull down assay", "assay_type": "cell-based"}, "[19]": {"target": "Protein phosphatase 1G (Homo sapiens) (UniProt O15355)", "test": "Binding affinity to PPM1G in human NCI-H23 cells at 1 uM by mass spectrometry based pull down assay", "assay_type": "cell-based"}, "[20]": {"target": "Deoxyribose-phosphate aldolase (Homo sapiens) (UniProt Q9Y315)", "sequence (Q9Y315 whole entry)": "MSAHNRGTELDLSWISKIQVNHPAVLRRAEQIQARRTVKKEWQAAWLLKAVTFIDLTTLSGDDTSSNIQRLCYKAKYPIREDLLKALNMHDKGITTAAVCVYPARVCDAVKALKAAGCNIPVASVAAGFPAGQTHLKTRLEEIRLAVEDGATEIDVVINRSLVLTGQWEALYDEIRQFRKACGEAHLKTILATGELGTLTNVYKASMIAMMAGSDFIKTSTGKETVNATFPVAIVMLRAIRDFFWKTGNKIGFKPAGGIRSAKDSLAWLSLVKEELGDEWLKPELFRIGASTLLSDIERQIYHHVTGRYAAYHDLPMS", "test": "Binding affinity to DERA in human NCI-H23 cells at 1 uM by mass spectrometry based pull down assay", "assay_type": "cell-based"}, "[21]": {"target": "Cytosolic iron-sulfur assembly component 2B (Homo sapiens) (UniProt Q9Y3D0)", "sequence (Q9Y3D0 whole entry)": "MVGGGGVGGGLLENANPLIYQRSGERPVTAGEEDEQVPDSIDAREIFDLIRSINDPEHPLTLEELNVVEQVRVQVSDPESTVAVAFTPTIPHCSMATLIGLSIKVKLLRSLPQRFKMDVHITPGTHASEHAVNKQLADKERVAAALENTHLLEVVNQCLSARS", "test": "Binding affinity to FAM96B in human NCI-H23 cells at 1 uM by mass spectrometry based pull down assay", "assay_type": "cell-based"}, "[22]": {"target": "Actin-related protein 2 (Homo sapiens) (UniProt P61160)", "test": "Binding affinity to ACTR2 in human NCI-H23 cells at 1 uM by mass spectrometry based pull down assay", "assay_type": "cell-based", "summary_of_the_method": "as §2"}, "[23]": {"target": "Polymeric immunoglobulin receptor (Homo sapiens) (UniProt P01833)", "test": "Binding affinity to PIGR in human NCI-H358 cells at 1 uM by mass spectrometry based pull down assay", "assay_type": "cell-based"}}, "note": "Activity calls are given as the source filed them. No cut-off for these calls is given here."}
{"molecule": "COc1cc(O)c2c(c1)/C=C/C[C@H](O)[C@H](O)C(=O)/C=C\\C[C@H](C)OC2=O", "values": [{"measurement": "Activity", "setting": "[1]", "result": 5.2, "unit": "%"}, {"measurement": "Activity", "setting": "[2]", "result": 0.1, "unit": "%"}, {"measurement": "Activity", "setting": "[3]", "result": 0.2, "unit": "%"}]}
{"molecule": "C=CC(=O)Nc1ccccc1Nc1nc(Nc2ccc(N3CCN(CCOCCOCCOCCNC(=O)CCCC[C@@H]4SC[C@@H]5NC(=O)N[C@@H]54)CC3)cc2)ncc1Cl", "values": [{"measurement": "Activity", "setting": "[4]", "result": "Active"}, {"measurement": "Activity", "setting": "[5]", "result": "Active"}, {"measurement": "Activity", "setting": "[6]", "result": "Active"}, {"measurement": "Activity", "setting": "[7]", "result": "Active"}, {"measurement": "Activity", "setting": "[8]", "result": "Active"}, {"measurement": "Activity", "setting": "[9]", "result": "Active"}, {"measurement": "Activity", "setting": "[10]", "result": "Active"}, {"measurement": "Activity", "setting": "[11]", "result": "Active"}, {"measurement": "Activity", "setting": "[12]", "result": "Active"}, {"measurement": "Activity", "setting": "[13]", "result": "Active"}, {"measurement": "Activity", "setting": "[14]", "result": "Active"}, {"measurement": "Activity", "setting": "[15]", "result": "Active"}, {"measurement": "Activity", "setting": "[16]", "result": "Active"}, {"measurement": "Activity", "setting": "[17]", "result": "Active"}, {"measurement": "Activity", "setting": "[18]", "result": "Active"}, {"measurement": "Activity", "setting": "[19]", "result": "Active"}, {"measurement": "Activity", "setting": "[20]", "result": "Active"}, {"measurement": "Activity", "setting": "[21]", "result": "Active"}, {"measurement": "Activity", "setting": "[22]", "result": "Active"}, {"measurement": "Activity", "setting": "[23]", "result": "Active"}]}
